Experimental data as given in ChEMBL document CHEMBL4043223, “Structure-activity relationship study of small molecule inhibitors of the DEPTOR-mTOR interaction” (Bioorg Med Chem Lett, 2017).
Calls of active or inactive are those of the source. No cut-off for these calls is given here.

Experiments:
RPMI-8226 [1] = assay: Cytotoxicity against human RPMI8226 cells after 48 hrs by MTT assay; format: functional, cell-based; conditions: RPMI-8226, 48 h
Summary of the method: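 MTT in RPMI-8226 cells: 1–2 × 10^4 cells per well in complete medium, exposed 48 h to a range of compound concentrations. MTT reduction to formazan read at 570 nm. Quadruplicate wells per group; OD given as % of DMSO-only control set at 100%. IC50 taken from the concentration series.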

[2] = Therapeutic index, ratio of IC50 for PBL (unknown origin) to IC50 for human RPMI8226 cells
Summary of the method: (§1)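 Normal peripheral blood lymphocytes tested head-to-head with 8226 myeloma cells in 48 h MTT assays. […] Therapeutic index = IC50(PBL)/IC50(8226).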

[3] = molecular target: DEP domain-containing mTOR-interacting protein (Homo sapiens) (UniProt Q8TB45); assay: Inhibition of mTOR binding to DEPTOR in human RPMI8226 cells assessed as increase in mTORC1-associated p70 phosphorylation at […] after 6 hrs by Western blot analysis; format: cell-based
PBL = assay: Cytotoxicity against PBL (unknown origin) after 48 hrs by MTT assay; format: cell-based; summary of the method: as §1
[4] = molecular target: DEP domain-containing mTOR-interacting protein (Homo sapiens) (UniProt Q8TB45); assay: Inhibition of mTOR binding to DEPTOR in human RPMI8226 cells assessed as increase in mTORC1-associated p70 phosphorylation at 1 uM after 6 hrs by Western blot analysis; format: cell-based
Summary of the method: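 8226 cells exposed 6 h to compound, DMSO in untreated controls. Lysates run on 12.5% SDS-PAGE, transferred to PVDF, probed for phospho- and total p70. Densitometric phospho/total ratio expressed as fold versus parent compound B set at 1; mean ± SD, n = 4.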

[5] = molecular target: DEP domain-containing mTOR-interacting protein (Homo sapiens) (UniProt Q8TB45); assay: Inhibition of mTOR binding to DEPTOR in human RPMI8226 cells at 0.5 uM treated 6 hrs followed by DEPTOR immunoprecipitation by immunoblotting analysis; format: cell-based
Summary of the method: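 Co-immunoprecipitation: 8226 cells treated 6 h with DMSO or 0.5 µM compound. DEPTOR immunoprecipitated; precipitates immunoblotted for DEPTOR and bound mTOR.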

RPMI-8226 [6] = assay: Cytotoxicity against RAPTOR knockdown human RPMI8226 cells at 0.12 to 1 uM after 48 hrs by MTT assay; format: functional, cell-based
Summary of the method: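 8226 cells infected with lentivirus carrying shRAPTOR or control shSCRAMBLE, knockdown confirmed by immunoblot. Cells then incubated with increasing compound concentrations; MTT read-out after 48 h, formazan at 570 nm, as % of DMSO control.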

MM1.S = assay: Cytotoxicity against human MM1S cells after 48 hrs by MTT assay; format: functional, cell-based
Summary of the method: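 MM1.S myeloma cells (DEPTOR-over-expressing) in 48 h MTT: 1–2 × 10^4 cells per well, graded compound concentrations, formazan at 570 nm. Quadruplicate wells; survival as % of DMSO control; IC50 derived from the concentration range.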

RPMI-8226 [7] = assay: Induction of apoptosis in human RPMI8226 cells assessed as caspase3 activation at 0.12 to 2 uM after 48 hrs by cytofix/cytoperm staining based flow cytometry; format: functional, cell-based
Summary of the method: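 Caspase-3 flow cytometry 48 h after drug exposure of 8226 cells. 10^6 cells washed in PBS, fixed and permeabilized in cytofix/cytoperm, stained 30 min with PE-conjugated anti-active-caspase-3 (1:5 dilution). % apoptosis = drug-treated minus DMSO-control positives; mean ± SD, n = 4.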

RPMI-8226 [8] = assay: Cytotoxicity against human RPMI8226 cells at 1 to 2 uM after 6 hrs by MTT assay; format: cell-based; conditions: rpmi-8226, 6 h
RPMI-8226 [9] = assay: Cytotoxicity against human RPMI8226 cells at 0.05 to 0.2 uM after 6 hrs by MTT assay; format: cell-based; conditions: rpmi-8226, 6 h
RPMI-8226 [10] = assay: Cytotoxicity against human RPMI8226 cells at 0.5 uM after 6 hrs by MTT assay; format: cell-based; conditions: rpmi-8226, 6 h
[11] = molecular target: DEP domain-containing mTOR-interacting protein (Homo sapiens) (UniProt Q8TB45); assay: Inhibition of mTOR binding to DEPTOR in human RPMI8226 cells at 1 uM treated 6 hrs followed by DEPTOR immunoprecipitation by immunoblotting analysis; format: cell-based
Summary of the method: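 RPMI8226 myeloma cells exposed to compound or DMSO for 6 h; DEPTOR immunoprecipitated from cell extracts, and precipitates immunoblotted for DEPTOR and co-precipitated mTOR. Proteins resolved by 12.5% SDS-PAGE, transferred to PVDF and detected with specific antibodies.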

RPMI-8226 [12] = assay: Induction of apoptosis in human RPMI8226 cells assessed as caspase3 activation in presence of mTOR inhibitor pp242 by cytofix/cytoperm staining based flow cytometry; format: functional, cell-based
[13] = molecular target: DEP domain-containing mTOR-interacting protein (Homo sapiens) (UniProt Q8TB45); assay: Inhibition of mTOR binding to DEPTOR in human RPMI8226 cells assessed as decrease in AKT phosphorylation at […] residue by Western blot analysis; format: cell-based
RPMI-8226 [14] = assay: Cytotoxicity against human RPMI8226 cells after 48 hrs in presence of mTOR inhibitor pp242 by MTT assay; format: functional, cell-based
[15] = molecular target: DEP domain-containing mTOR-interacting protein (Homo sapiens) (UniProt Q8TB45); assay: Inhibition of mTOR binding to DEPTOR in human RPMI8226 cells assessed as increase in mTORC1-associated S6 phosphorylation by Western blot analysis; format: cell-based
[16] = molecular target: DEP domain-containing mTOR-interacting protein (Homo sapiens) (UniProt Q8TB45); assay: Inhibition of DEPTOR in human RPMI8226 cells assessed as upregulation of mTORC1-dependant p21 expression at 0.5 to 2 uM after 6 hrs by Western blot analysis; format: cell-based
[17] = molecular target: DEP domain-containing mTOR-interacting protein (Homo sapiens) (UniProt Q8TB45); assay: Inhibition of mTOR binding to DEPTOR in human RPMI8226 cells assessed as increase in mTORC1-associated 4E-BP1 phosphorylation by Western blot analysis; format: cell-based
[18] = molecular target: DEP domain-containing mTOR-interacting protein (Homo sapiens) (UniProt Q8TB45); assay: Inhibition of mTOR binding to DEPTOR in human RPMI8226 cells assessed as increase in mTORC2-associated SGK phosphorylation by Western blot analysis; format: cell-based
[19] = molecular target: DEP domain-containing mTOR-interacting protein (Homo sapiens) (UniProt Q8TB45); assay: Inhibition of mTOR binding to DEPTOR in human RPMI8226 cells assessed as increase in mTORC2-associated AKT phosphorylation at S473 residue by Western blot analysis; format: cell-based

Sequence of DEP domain-containing mTOR-interacting protein (Homo sapiens) (Q8TB45 whole entry, the tested form may be a part): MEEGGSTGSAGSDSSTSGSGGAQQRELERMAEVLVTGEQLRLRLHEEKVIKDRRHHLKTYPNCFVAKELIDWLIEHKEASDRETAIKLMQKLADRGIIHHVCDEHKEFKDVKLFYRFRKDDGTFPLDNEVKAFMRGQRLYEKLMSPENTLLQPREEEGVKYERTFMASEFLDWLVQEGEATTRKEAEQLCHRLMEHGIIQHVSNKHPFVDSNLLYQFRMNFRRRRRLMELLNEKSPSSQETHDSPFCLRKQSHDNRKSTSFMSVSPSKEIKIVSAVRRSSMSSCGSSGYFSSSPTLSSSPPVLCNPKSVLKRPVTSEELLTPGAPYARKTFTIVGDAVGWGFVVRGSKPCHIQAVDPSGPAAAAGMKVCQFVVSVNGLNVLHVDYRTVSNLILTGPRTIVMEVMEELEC

In the case of `C#CC(C)(C)OC(=O)NN=C1C(Cl)=C(Cl)C(Cl)=C1Cl`, the IC50 (RPMI-8226 [1]) is reported as over 5000 nM.

With `Fc1ccc(NN=C2C(Cl)=C(Cl)C(Cl)=C2Cl)cc1` the “Ratio IC50” value [2] was 33, the inhibition [3] was “Active” and the IC50 (PBL) was 20 µM. For the same compound, the inhibition [4] was “Active”, the IC50 (RPMI-8226 [1]) was 600 to 700 nM and the inhibition [5] was “Active”. For the same compound, the Activity (RPMI-8226 [6]) was “inactive”, the IC50 (MM1.S) was 1300 nM and the Activity (RPMI-8226 [7]) was “Active”.

For `O=C(NN=C1C(Cl)=C(Cl)C(Cl)=C1Cl)c1ccccc1`, the Activity (RPMI-8226 [8]) was “Toxic”, the Activity (RPMI-8226 [9]) was “Non-Toxic” and the Activity (RPMI-8226 [10]) was “Toxic”. It also gave an IC50 (RPMI-8226 [1]) of 600 nM and an IC50 (MM1.S) of 800 nM.

In the case of `NN=C1C(Cl)=C(Cl)C(Cl)=C1Cl`, the “Ratio IC50” value [2] is reported as 14.3, the IC50 (PBL) is reported as 20 µM and the inhibition [4] is reported as “Active”. For the same compound, the IC50 (RPMI-8226 [1]) was 1300 to 1500 nM, the inhibition [5] was “inactive” and the inhibition [11] was “Active”. The IC50 (MM1.S) was 3000 nM and the Activity (RPMI-8226 [7]) was “Active”.

With `Cc1cccc(NN=C2C(Cl)=C(Cl)C(Cl)=C2Cl)c1` the IC50 (RPMI-8226 [1]) was 2000 nM and the IC50 (MM1.S) was over 3000 nM.

Work on `Fc1ccccc1NN=C1C(Cl)=C(Cl)C(Cl)=C1Cl` yielded an IC50 (RPMI-8226 [1]) of over 3000 nM and an IC50 (MM1.S) of over 3000 nM.

Work on `NN=C(c1ccccc1)c1ccccc1` yielded an IC50 (RPMI-8226 [1]) of over 5000 nM and an IC50 (MM1.S) of over 5000 nM.

`COC1(OC)C(Cl)=C(Cl)C(Cl)=C1Cl` showed an IC50 (RPMI-8226 [1]) of over 5000 nM.

Compound `O=C(c1ccccc1)N(N=C1C(Cl)=C(Cl)C(Cl)=C1Cl)C(=O)c1ccccc1` has an IC50 (RPMI-8226 [1]) of 800 nM and an IC50 (MM1.S) of 2000 nM.

Work on `COc1cccc(NN=C2C(Cl)=C(Cl)C(Cl)=C2Cl)c1` yielded an IC50 (RPMI-8226 [1]) of over 3000 nM and an IC50 (MM1.S) of over 3000 nM.

`C#CCOC(=O)NN=C1C(Cl)=C(Cl)C(Cl)=C1Cl` showed an IC50 (RPMI-8226 [1]) of 800 nM.

For `CC(C)(C)OC(=O)NN=C1C(Cl)=C(Cl)C(Cl)=C1Cl`, the “Ratio IC50” value [2] was 45.5, the inhibition [3] was “Active” and the Activity (RPMI-8226 [12]) was “inactive”. For the same compound, the IC50 (PBL) was 5 µM, the inhibition [4] was “Active” and the inhibition [13] was “Active”. For the same compound, the Activity (RPMI-8226 [14]) was “inactive”, the inhibition [15] was “Active” and the inhibition [16] was “Active”. The IC50 (RPMI-8226 [1]) was 100 to 110 nM, the inhibition [17] was “Active” and the inhibition [5] was “Active”. For the same compound, the Activity (RPMI-8226 [6]) was “inactive”, the inhibition [18] was “Active” and the IC50 (MM1.S) was 600 nM. For the same compound, the inhibition [19] was “Active” and the Activity (RPMI-8226 [7]) was “Active”.

With `O=C(c1ccc(F)cc1)N(N=C1C(Cl)=C(Cl)C(Cl)=C1Cl)C(=O)c1ccc(F)cc1` the “Ratio IC50” value [2] was 10, the inhibition [3] was “Active” and the IC50 (PBL) was 2 µM. The inhibition [4] was “Active”, the inhibition [16] was “Active” and the IC50 (RPMI-8226 [1]) was 200 to 250 nM. For the same compound, the IC50 (MM1.S) was 300 nM and the Activity (RPMI-8226 [7]) was “Active”.

Work on `NN=C1c2ccccc2-c2ccccc21` yielded an IC50 (RPMI-8226 [1]) of over 5000 nM.

`NN=c1c2ccccc2oc2ccccc12` showed an IC50 (RPMI-8226 [1]) of over 5000 nM and an IC50 (MM1.S) of over 5000 nM.
